Kir21 inh – inhibitors of mouse Kir2.1 inward-rectifier potassium channel. Inward rectifier potassium channel 2 (Mus musculus), P35561. HEK293-Kir2.1, FluxOR thallium flux fluorescence; active compounds read low. B-score at 10 µM. actives 0.85% (n = 310,000). AID 1672, 2009;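 active = fluorescence ratio B-score at or below minus 3 SD of library scores, with starting-brightness B-score within 2 SD, cut at about -4.2 in these data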;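 also: channel flux triggered by added potassium and thallium sulfate stimulus; B-score of peak minus minimum fluorescence over baseline after thallium stimulus; more negative B-score means stronger Kir2.1 block with less thallium influx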
Target sequence (P35561 whole entry, looked up): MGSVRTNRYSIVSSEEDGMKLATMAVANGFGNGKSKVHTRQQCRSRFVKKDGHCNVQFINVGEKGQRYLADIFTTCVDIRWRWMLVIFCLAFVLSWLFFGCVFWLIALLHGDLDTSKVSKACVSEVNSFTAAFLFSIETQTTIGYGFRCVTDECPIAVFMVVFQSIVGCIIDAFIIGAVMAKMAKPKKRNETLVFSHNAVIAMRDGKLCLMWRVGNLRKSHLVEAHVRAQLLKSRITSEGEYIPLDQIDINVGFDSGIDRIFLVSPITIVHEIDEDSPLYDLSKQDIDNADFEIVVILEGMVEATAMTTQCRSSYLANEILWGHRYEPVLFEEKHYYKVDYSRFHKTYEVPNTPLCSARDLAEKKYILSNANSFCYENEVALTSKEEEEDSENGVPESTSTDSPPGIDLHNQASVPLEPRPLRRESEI
KCNQ1 block – inhibitors of human KCNQ1 channel, primary screen, cell-based, thallium flux, high-throughput; CHO-K1 KCNQ1, FluxOR thallium flux fluorescence; active compounds read high; Potassium voltage-gated channel subfamily KQT member 1 (Homo sapiens), P51787; AID 2642, 2010; B-score at 10 µM; actives 1.3% (n = 310,000);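 active = compounds whose thallium flux B-score, printed positive for inhibition, exceeds three library SD while starting fluorescence stays within three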;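 also: channel opened by potassium depolarization with thallium stimulus after 20 min compound exposure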
KCNQ1 act – potentiators or activators of KCNQ1 channel, primary screen, cell-based, thallium flux, high-throughput; CHO-K1 KCNQ1, thallium flux FluxOR fluorescence; active compounds read high; B-score at 10 µM; AID 2648, 2010; Potassium voltage-gated channel subfamily KQT member 1 (Homo sapiens), P51787; actives 0.35% (n = 310,000);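 active = fluorescence ratio B-score, a plate-corrected score, at least three library SD, with initial intensity B-score within 5 SD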
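Material: CHO-K1 cells stably expressing KCNQ1. Medium: assay buffer for compound exposure, DMSO matched across wells. Reagent: K+/Tl+ depolarizing stimulus. Compound dosing: single-concentration screen. Times: 37 °C overnight plating, 90-min dark dye load, 20-min compound pretreatment. Technique: FluxOR Tl+ flux fluorescence.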
KCNK3 block – human KCNK3 channel inhibitors, primary screen, CHO cells, FluxOR thallium flux, B-score; Potassium channel subfamily K member 3 (Homo sapiens), O14649; FluxOR fluorescence; active compounds read low; B-score at 10 µM; actives 0.84% (n = 340,000); AID 602410, 2012;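 active = B-score under library mean minus 4 SD, starting fluorescence ratio at most library mean plus 5 SD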;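 also: more negative B-score means stronger inhibition of thallium flux through KCNK3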
hERG rescue – hERG rescue from dofetilide block, primary screen, cell-based, CHO-hERG, FluxOR thallium flux, dofetilide IC70; Voltage-gated inwardly rectifying potassium channel KCNH2 (Homo sapiens), Q12809; dofetilide IC70 present; activation (rescue from dofetilide block), less the hit threshold, % at 10 µM; actives 0.51% (n = 310,000); AID 1511, 2009;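 active = activation above the mean of controls blocked by dofetilide plus 5 SD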;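 also: thallium influx through hERG after potassium depolarization seen as dye fluorescence rise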
KCNK9 block – KCNK9 potassium channel inhibitors, primary screen, HEK293 cells, thallium flux; FluxOR thallium flux fluorescence; active compounds read low; B-score at 10 µM; actives 1.2% (n = 310,000);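 active = ratio B-score over 3 SD below the library mean, with starting fluorescence within 5 SD of its mean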;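 also: negative B-score means less thallium flux so channel inhibition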
KCNK9 block conf – KCNK9 potassium channel inhibitors, confirmation, HEK293 cells, thallium flux, duplicate. inhibition, % at 10 µM. FluxOR thallium flux fluorescence. actives 43% (n = 4,900). shares compounds with KCNK9 block;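 active = thallium signal inhibited by more than 5 SD of the compound-free buffer control wells, on both duplicate plates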
Kir21 sel – mouse Kir2.1 channel inhibition, confirmation, selectivity assay for KCNK9 modulator project, cell-based, HEK293, thallium flux | shares compounds with KCNK9 block | Kir2.1 cells, FluxOR thallium flux fluorescence | inhibition, % at 10 µM | actives 4% (n = 4,900) | AID 492993, 2010;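 active = thallium signal drop more than 5 SD beyond the mean of the no-compound control wells, seen in both duplicate plates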;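 also: signal is fluorescence rise after thallium addition divided by baseline fluorescence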
KCNK9 uninduced – thallium flux in non-induced HEK293 cells, confirmation, counter-screen for KCNK9 inhibitor project, cell-based, second counter screen, non-induced KCNK9-HEK293; shares compounds with KCNK9 block; FluxOR thallium flux; inhibition, % at 10 µM; actives 40% (n = 4,900);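 active = thallium signal drop beyond 5 SD of the untreated control mean, on both duplicate plates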
Of the large screens only hits and unclear results are named; the others gave an inactive call (follow-up assays come after a bar, where shown). In the library only some 3.7% were active in any assay of this set; here they are far more common.

CC(C)(C)n1nnnc1C(c1cccs1)N1CCCc2ccccc21 (stereo not drawn)	KCNK9 block -9.9 | KCNK9 block conf inactive | Kir21 sel inactive | KCNK9 uninduced inactive
CCN(CC)CCn1c2c(c(SCC(=O)Nc3cc(OC)cc(OC)c3)nc1=O)CCC2	none
CC1=C(N2CCCCC2)CCC1=O	none
CC(OC(=O)c1cc(Br)ccc1O)C(=O)Nc1ccc(S(=O)(=O)N2CCCC2)cc1 (stereo not drawn)	none
CCOC(=O)C(C)Sc1nc2c(c(-c3cccs3)c1C#N)CCC2 (stereo not drawn)	none | KCNK9 block conf inactive | Kir21 sel inactive | KCNK9 uninduced inactive
COCCNC(=O)CN1C(=O)NC2(CCCc3ccccc32)C1=O (stereo not drawn)	none
Nc1nonc1-n1nnc(C(=O)N/N=C/c2cc(Br)cs2)c1-c1ccccc1	none
C[C@]12c3[nH]c4ccccc4c3CCN1C(=O)C(CC(=O)NCCN1CCOCC1)C[C@@H]2C(=O)N1CCOCC1 (stereo partly drawn)	none (no result: Kir21 inh, KCNQ1 block, KCNQ1 act, hERG rescue, KCNK9 block)
CC(=O)[C@@]1(O)CC[C@H]2[C@@H]3CCC4=CC(=O)CC[C@]4(C)[C@H]3CC[C@@]21C	none
O=C(N/N=C/c1cc2c3c(c1O)CCCN3CCC2)c1ccccc1O	KCNQ1 block 12, KCNK3 block -10.2, KCNK9 block -9.95 | KCNK9 block conf 49.0% | Kir21 sel inactive | KCNK9 uninduced 55.0%
CCOc1ncccc1C(=O)OCC(=O)Nc1ccc2c(c1)OCCO2	none (no result: Kir21 inh, KCNQ1 block, KCNQ1 act, hERG rescue, KCNK9 block)
CCN1C(=O)C2(Nc3ccccc3-c3nc4ccccc4n32)c2cc(OC)ccc21 (stereo not drawn)	KCNK9 block -15.2 | KCNK9 block conf 57.5% | Kir21 sel inactive | KCNK9 uninduced 24.5%
Cc1ccccc1OCC(=O)Nc1ccc2c(c1)C(=O)c1ccccc1C2=O	none
COc1ccc(S(=O)(=O)N2CCc3ccccc32)cc1C(=O)NCc1ccco1	none (no result: Kir21 inh, KCNQ1 block, KCNQ1 act, hERG rescue, KCNK9 block)
O=C(c1ccc2[nH]c(=O)c(=O)[nH]c2c1)N1CCN(c2ccccc2)CC1	none
O=C(NCCNCc1cccc(Cl)c1)c1ccco1	none (no result: Kir21 inh, KCNQ1 block, KCNQ1 act, hERG rescue, KCNK9 block)
CCCCCCCCCCCCCCCC[n+]1cccc2ccccc21	none (no result: Kir21 inh, KCNQ1 block, KCNQ1 act, hERG rescue, KCNK9 block)
C=C(c1ccc(O)cc1)c1ccc(O)cc1	KCNK9 block -11 | KCNK9 block conf 46% | Kir21 sel inactive | KCNK9 uninduced inactive
Cc1cccc(N2C(=O)C3CCC(c4ccccc4)CC3C2=O)c1 (stereo not drawn)	none | KCNK9 block conf inactive | Kir21 sel inactive | KCNK9 uninduced inactive
Cc1ccc(S(=O)(=O)n2nc(OC(=O)c3c(F)cccc3Cl)cc2N)cc1	KCNK9 block -20 | KCNK9 block conf 61% | Kir21 sel inactive | KCNK9 uninduced 36%
CCCCCCC(=O)Nc1ccc(C(=O)N/N=C/c2cccnc2)cc1	none
COc1ccc2c(C)cc(SCC(=O)Nc3nsc(-c4ccc(C)cc4)n3)nc2c1	KCNK9 block -14 | KCNK9 block conf 48% | Kir21 sel inactive | KCNK9 uninduced inactive
c1ccc(COc2cccc(CN3CCN(c4ccccn4)CC3)c2)cc1	KCNK9 block -9.07 | KCNK9 block conf 35.0% | Kir21 sel inactive | KCNK9 uninduced 27.0%
CC1CCCCN1CCCNC(=O)c1ccc2nc(N3CCCCC3)sc2c1 (stereo not drawn)	none
Cc1cc(C)c2c(=O)n(CC(=O)NCCCN3CCOCC3)sc2n1	none
O=S(=O)(Nc1ncccn1)c1ccc(NC(=S)Nc2cccc(Cl)c2)cc1	none (no result: KCNK3 block)
COc1cc(OC)c(OC)cc1CN1CCN(c2ccc(F)cc2)CC1	none | KCNK9 block conf inactive | Kir21 sel inactive | KCNK9 uninduced inactive
CN(C)CCO[C@@H](c1ccc(Cl)cc1)c1ccccn1	none
CCC(C)NC(=O)CCc1c(C)nc2c(c(C)nn2-c2ccccc2)c1C (stereo not drawn)	none
O=C(NC(=S)N1CCCC1)c1ccc(Cl)cc1Cl	none
Cc1scc(-c2n[nH]c(=S)n2Cc2ccccc2)c1C	none
CCC(SC1=NCCS1)C(=O)Nc1nnc(-c2ccccc2OC)s1 (stereo not drawn)	KCNK9 block -10.2 | KCNK9 block conf 30.0% | Kir21 sel inactive | KCNK9 uninduced 33.5%
COc1cc(/C=C2\COC/C(=C\c3ccc(O)c(OC)c3)C2=O)ccc1O	none
CCCCn1cnc2c(c(-c3ccccc3)c(-c3ccccc3)n2Cc2ccco2)c1=N	KCNQ1 block 10, KCNK9 block -13.3 | KCNK9 block conf 44.5% | Kir21 sel inactive | KCNK9 uninduced inactive
O=C(Nc1cc(S(=O)(=O)N2CCOCC2)ccc1Cl)C(=O)c1c(-c2ccccc2)cc2ccccn12	KCNK9 block -8.2 | KCNK9 block conf inactive | Kir21 sel inactive | KCNK9 uninduced inactive
CCC1Sc2ccc(S(=O)(=O)Nc3ccc(OC)cc3)cc2NC1=O (stereo not drawn)	none
COc1ccc(/C=N/NC(=O)c2nc(-c3ccccc3)cc(-c3ccccc3)n2)cc1O	KCNK9 block -10.9 | KCNK9 block conf 68.0% | Kir21 sel inactive | KCNK9 uninduced inactive
Cc1cc(-c2nn(-c3ccccc3F)cc2CN2CCN(c3ccccn3)CC2)c(C)s1	none | KCNK9 block conf inactive | Kir21 sel inactive | KCNK9 uninduced inactive
CC(C)(C)n1nnnc1C(c1cccs1)N(Cc1ccc(Cl)cc1)CC1CCCO1 (stereo not drawn)	KCNK9 block -16.5 | KCNK9 block conf 62.5% | Kir21 sel inactive | KCNK9 uninduced 42.5%
N#Cc1ccccc1-c1ccccc1C(=O)N1CCCCC1	KCNK9 block -19.2 | KCNK9 block conf inactive | Kir21 sel inactive | KCNK9 uninduced inactive
COCCN(C(=O)CSc1nc2ccccc2o1)c1c(N)n(Cc2ccccc2)c(=O)[nH]c1=O	none (no result: Kir21 inh, KCNQ1 block, KCNQ1 act, hERG rescue, KCNK9 block)

Screening results: PubChem BioAssay, Johns Hopkins Ion Channel Center
